The list is not random: actives were taken first. Their share in the collection is about 1.8%.
NPY Y1 blocker – antagonists of human neuropeptide Y receptor Y1; HEK293-CNG Y1 cells, membrane potential fluorescence; NPY at EC95, then isoproterenol; inhibition, % at 3.6 µM; actives 1% (n = 200,000); AID 1040;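 active = inhibition above the campaign mean inhibition of all tested compounds plus 3 SD, cut at about 20% in these data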
Target sequence (P25929 whole entry, looked up): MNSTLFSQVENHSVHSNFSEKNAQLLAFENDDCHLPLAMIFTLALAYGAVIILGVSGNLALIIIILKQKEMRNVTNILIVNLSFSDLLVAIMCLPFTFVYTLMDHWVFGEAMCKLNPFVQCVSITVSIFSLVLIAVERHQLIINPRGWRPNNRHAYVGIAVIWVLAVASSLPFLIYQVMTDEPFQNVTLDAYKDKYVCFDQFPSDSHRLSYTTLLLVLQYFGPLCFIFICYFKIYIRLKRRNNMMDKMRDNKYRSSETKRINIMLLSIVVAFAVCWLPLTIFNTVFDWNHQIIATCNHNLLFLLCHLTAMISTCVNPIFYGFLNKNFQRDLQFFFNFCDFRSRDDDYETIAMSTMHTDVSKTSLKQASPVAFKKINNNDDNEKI
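Assay system: HEK293 Y1/CNG channel cell line; Doses: single compound dose of 3.6 µM, 0.4% DMSO; Timing: dye 3 h, compound 60 min room temperature, stimulation 45 min; Technique: Membrane-potential fluorescent dye readout; Measure: % inhibition of NPY effect.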
NPY-Y2 antag – blocks the human neuropeptide Y Y2 receptor; P49146; NPY-Y2 expressing cells, antagonist mode; inhibition, % at 2.7 µM; actives 0.99% (n = 140,000); AID 793; in the data active = inhibition above about 17%
NPY-Y2 PAM-ag – potentiates or activates human NPY-Y2 receptor; activation, % at 3.6 µM; cells expressing NPY-Y2, potentiator/agonist read-out; P49146; actives 0.45% (n = 220,000); AID 1359; in the data active = activation above about 27%;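 note: cells stimulated with NPY near EC25 plus isoproterenol at EC100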
NPY1 pot ag – potentiates or activates human NPY-Y1 receptor | P25929 | NPY-Y1 expressing cells, potentiator/agonist activation | activation, % at 3.6 µM | actives 0.37% (n = 220,000) | AID 1304; in the data active = activation above about 33%, passing the limit was not always enough;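 note: cells stimulated with NPY at EC10 then isoproterenol at EC100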
Numbers stand for hits; n = inactive; x = not tested or not shown.

SMILES	NPY Y1 blocker	NPY-Y2 antag	NPY-Y2 PAM-ag	NPY1 pot ag
COc1cccc(-c2nc(=S)c3c(n2Cc2ccco2)CCCC3)c1	n	n	n	n
O=C(NCCCl)Nc1cccnc1Cl	n	x	n	n
COc1ccc(/C(O)=C/C(=O)C(=O)NNC(=O)C(O)(c2ccccc2)c2ccccc2)cc1	n	n	102.8	110.9
CCc1ccc(NC(=O)COC(=O)CN2C(=O)COc3ccccc32)cc1	n	n	n	n
FC(F)(F)c1cccc(NC(=S)NNC(=S)Nc2ccc(Cl)cc2)c1	x	x	44.8	73.8
Cc1ccc(NS(=O)(=O)c2ccc(OCC(=O)Nc3cccc([N+](=O)[O-])c3)c(C)c2)cc1	n	n	n	44
Cn1nc(C(F)(F)F)c(CO)c1Sc1ccc(F)cc1	n	x	n	n
CC(C)CNC(=O)c1ccccc1NC(=O)CN(c1ccccc1)S(=O)(=O)N(C)C	n	x	n	n
N=c1c(-c2nc3ccccc3[nH]2)cc(C(=O)c2cccs2)nn1-c1ccc(Cl)cc1	n	n	43	48
Cc1cc(C)c(S(=O)(=O)N(CC(=O)N2CCOCC2)C2CCCCC2)c(C)c1	n	n	n	n
COC(=O)N(NC(=O)C(O)(c1ccccc1)c1ccccc1)c1ccccc1	33	22	n	n
CCN(CC)S(=O)(=O)c1cccc(-c2n[nH]c(=S)n2/N=C/c2ccc(OC)cc2)c1	n	n	n	n
CN1CCN(c2nc(-c3ccco3)cc(C(F)(F)F)n2)CC1	n	n	n	n
Cc1ccc2nc(-c3ccccn3)c(Nc3ccccc3C)n2c1	n	x	36.3	45.8
O=C(NNc1ncnc2ccccc12)c1cccc(Cl)c1	x	x	n	n
CCC(C)(C)n1nnnc1C(c1ccc(C)cc1)N1CCC(C)CC1 (stereo unspecified)	39	20	n	n
Cc1cccc2nc(-c3ccco3)c(Nc3ccccc3)n12	n	x	33.7	47.3
N=c1c2c(-c3ccccc3)c(-c3ccccc3)n(Cc3ccco3)c2ncn1CCCn1ccnc1	57	41	n	n
CC(/C=C1\SC(=S)N(CCC(=O)Nc2nc(C)cs2)C1=O)=C\c1ccccc1	x	x	n	n
COC(=O)C1C(c2ccc(OC)cc2)C(C(=O)OC)S(=O)(=O)C(CCN2CCCCC2)S1(=O)=O (stereo unspecified)	n	x	n	n
CC(C)c1ccc(NC(=S)NN2CCOCC2)cc1	n	n	89	88
CC(Oc1ccc(Cl)cc1)c1ccnn1S(=O)(=O)c1ccc(Cl)cc1 (stereo unspecified)	21.0	21.9	n	n
Cc1cc(C(=O)CCl)c(C)n1CCc1ccc(Cl)cc1	n	x	91.4	62.6
Cn1cnnc1SCc1ccc(C(=O)N=Nc2c(O)n(Cc3ccc(Cl)cc3)c3ccccc23)cc1	n	n	46.1	47.3
Cc1c(C(=O)Oc2cccc3ccccc23)cnn1-c1ccccc1	n	18	n	n
SMILES	NPY Y1 blocker	NPY-Y2 antag	NPY-Y2 PAM-ag	NPY1 pot ag
COc1ccc(C)cc1NC(=O)CSc1nnc(COc2ccc(Cl)cc2)n1Cc1ccco1	n	n	n	n
CCn1c(=O)cc(SCC(=O)N2CCN(c3ccccn3)CC2)c2ccccc21	n	n	n	n
O=C(Nc1c(O)c2ccccc2[nH]c1=O)c1ccco1	x	x	n	n
CCOC(=O)c1c(NC(=O)C2COc3ccccc3O2)sc2c1CC(C)(C)NC2(C)C (stereo unspecified)	45	21	n	n
O=C(CC1NCCNC1=O)Nc1ccc([N+](=O)[O-])cc1 (stereo unspecified)	n	x	n	n
COC(=O)c1sc(NC(=O)c2ccc(Cn3cc(Cl)cn3)o2)c(C#N)c1C	n	n	36	60
Cc1cc(C)c(C(=O)Nc2ccc(Br)c(C(F)(F)F)c2)c(C)c1	28.2	30.5	n	n
COc1ccc(N=CC2=C(Nc3ccc(OC)cc3)c3c(C)nn(-c4ccccn4)c3CC2)cc1	20.7	n	n	n
COc1cccc(OCC(O)CN2CCC(CN3C(=O)c4cccc5cccc(c45)C3=O)CC2)c1 (stereo unspecified)	n	x	43.2	51.7
O=C1C(NS(=O)(=O)c2ccccc2)=C(N2CCN(c3ccc(F)cc3)CC2)C(=O)c2ccccc21	x	x	86.8	88.6
CCCCOc1ccc(C(=O)N/N=C/c2ccc(OCCN3CCCCC3)c(OC)c2)cc1	n	n	n	n
COc1cccc(-n2sc3c(c2=S)-c2cc(OC)ccc2NC3(C)C)c1	n	n	39.2	49.3
O=C(Nc1nc2ccccc2[nH]1)c1cccs1	n	x	n	n
